Test results reported in ChEMBL document CHEMBL4049421, “Design, Synthesis, and Pharmacological Characterization of N-(4-(2 (6,7-Dimethoxy-3,4-dihydroisoquinolin-2(1H)yl)ethyl)phenyl)quinazolin-4-amine Derivatives: Novel Inhibitors Reversing P-Glycoprotein-Mediated Multidrug Resistance” (J Med Chem, 2017).
Calls of active or inactive are those of the source. No cut-off for these calls is given here.

Legend:
Rattus norvegicus [1] = test: AUC(0 to 24 hrs) in Sprague-Dawley rat plasma at 10 mg/kg, po measured after 24 hrs by LC-MS/MS analysis; assay type: ADME, organism-based; design: dose 10 mg/kg, time < 24 hr, route oral; conditions: in vivo
Procedure, shortened: (§1)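 Male Sprague-Dawley rats, n = 3 per group, given drug in Tween-80/ethanol/saline (5:10:85, v/v) at 10 mg/kg p.o. or 5 mg/kg i.v. Retro-orbital blood was taken at 5 min to 24 h, and plasma separated at 900g. Samples were spiked with internal standard, methanol-precipitated and quantified by LC-MS/MS. F = (AUCpo/AUCiv)×(dose iv/dose po)×100%.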

[2] = Cytotoxicity against human K562/A02 cells assessed as cell viability at 1.0 uM after 48 hrs by MTT assay (reference value: >99%); assay type: cell-based; conditions: read-out: Activity
Homo sapiens [3] = species on record: Homo sapiens; test: Inhibition of P-gp in human K562/A02 cells assessed as potentiation of doxorubicin-induced cytotoxicity at 1.0 uM preincubated for 24 hrs followed by doxorubicin addition measured after 48 hrs by MTT assay; assay type: cell-based
Procedure, shortened: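 K562/A02 cells (1×10^4 cells per well) were preincubated 24 h with modulator (1.0 μM or 5.0 μM) or PBS. Cells were washed 0 or 3 times with medium and held for 0, 6, 12 or 24 h. A DOX concentration series was then added for 48 h, and viability was read by MTT. Triplicate determinations.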

Rattus norvegicus [4] = test: Effect on MRT of doxorubicin in Sprague-Dawley rat at 5 mg/kg, iv co-administered with doxorubicin measured after 8 hrs by LC-MS/MS analysis; assay type: ADME, organism-based; conditions: in vivo
Procedure, shortened: (§2)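 Male SD rats received DOX 10 mg/kg i.v. alone or with modulator 5 mg/kg i.v. Orbital blood was taken at 5 min to 8 h. Plasma DOX was measured by LC-MS/MS with DNR (0.5 μg/mL) as internal standard. Mean ± SD, n = 3.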

[5] = Plasma clearance in Sprague-Dawley rat at 5 mg/kg, iv measured after 24 hrs by LC-MS/MS analysis; assay type: ADME, organism-based; procedure, shortened: as §1
Rattus norvegicus [6] = test: AUC(0 to infinity) in Sprague-Dawley rat plasma at 5 mg/kg, iv measured after 24 hrs by LC-MS/MS analysis; assay type: ADME, organism-based; design: dose 5 mg/kg, time infinity, route intravenous; conditions: in vivo; procedure, shortened: as §1
[7] = Cmax in Sprague-Dawley rat at 5 mg/kg, iv measured after 24 hrs by LC-MS/MS analysis; assay type: ADME, organism-based; design: dose 5 mg/kg, route intravenous; conditions: in vivo; procedure, shortened: as §1
K562/A02 [8] = test: Potentiation of cyclophosphamide-induced cytotoxicity against human K562/A02 cells at 1.0 uM after 48 hrs by MTT assay; assay type: functional, cell-based
Procedure, shortened: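 K562/A02 cells were exposed for 48 h to DNR, PTX, VLB or CTX at 0, 0.313–20 μM, with or without modulator at 1.0 μM. Viability was measured by MTT at 490 nm, mean ± SD of three independent tests.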

[9] = Elimination half life in Sprague-Dawley rat plasma at 5 mg/kg, iv by LC-MS/MS analysis; assay type: ADME, organism-based; conditions: read-out: beta t1/2 (converted); procedure, shortened: as §1
[10] = Plasma clearance in Sprague-Dawley rat at 10 mg/kg, po measured after 24 hrs by LC-MS/MS analysis; assay type: ADME, organism-based; procedure, shortened: as §1
[11] = Bioavailability in Sprague-Dawley rat plasma at 5 mg/kg, iv measured after 24 hrs by LC-MS/MS analysis; assay type: ADME, organism-based
Procedure, shortened: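 Bioavailability was calculated as (AUCpo/AUCiv)×(dose iv/dose po)×100% from male SD rats (n = 3) dosed 5 mg/kg i.v. or 10 mg/kg p.o. in Tween-80/ethanol/saline (5:10:85). Plasma sampled 5 min–24 h was analysed by LC-MS/MS.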

Rattus norvegicus [12] = test: Effect on plasma concentration of doxorubicin in Sprague-Dawley rat at 5 mg/kg, iv co-administered with doxorubicin measured after 8 hrs by LC-MS/MS analysis; assay type: ADME, organism-based; conditions: in vivo; procedure, shortened: as §2
Rattus norvegicus [13] = test: Effect on plasma clearance of doxorubicin in Sprague-Dawley rat at 5 mg/kg, iv co-administered with doxorubicin measured after 8 hrs by LC-MS/MS analysis; assay type: ADME, organism-based; conditions: in vivo; procedure, shortened: as §2
Homo sapiens [14] = species on record: Homo sapiens; test: Inhibition of ATPase activity in human P-gp membrane fraction at 0.5 uM in presence of ATP after 1 hr by luciferase […]; assay type: cell membranes
Procedure, shortened: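 Human P-gp membrane fraction (~25 μg) was incubated with compound at 0.5, 5.0 or 50.0 μM in 0.5% DMSO, with a 100 μM sodium vanadate reference. Reaction was started with 5.0 mM MgATP, 1 h at 37 °C. Remaining ATP was read by luciferase luminescence after 20 min at room temperature, relative to vanadate. n = 3.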

[15] = Selective index, ratio of IC50 for human K562 cells to EC50 for inhibition of P-gp in human K562/A02 cells assessed as potentiation of doxorubicin-induced cytotoxicity
Procedure, shortened: (§3)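 Reversal EC50 is the modulator concentration that halves the DOX IC50 in K562/A02 cells, from % DOX IC50 plotted against log modulator concentration. The index divides the MTT IC50 in K562, K562/A02 or HUVEC cells by this EC50.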

K562/A02 [16] = test: Cytotoxicity against human K562/A02 cells assessed as suppression of cell viability after 48 hrs by MTT assay; assay type: cell-based; conditions: K562/A02, 48 h
Procedure, shortened: (§4)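 MTT assay on HUVEC, K562 or K562/A02 cells seeded at 1×10^4 cells per well, using serial compound concentrations. Formazan was dissolved in DMSO and read at 490 nm. IC50 was obtained from log dose–response curves, mean ± SD of three independent tests.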

HUVEC = test: Cytotoxicity against HUVEC assessed as reduction in cell viability after 48 hrs by MTT assay; assay type: cell-based; conditions: Homo sapiens; procedure, shortened: as §4
Rattus norvegicus [17] = test: AUC(0 to 24 hrs) in Sprague-Dawley rat plasma at 5 mg/kg, iv measured after 24 hrs by LC-MS/MS analysis; assay type: ADME, organism-based; design: dose 5 mg/kg, time < 24 hr, route intravenous; conditions: in vivo; procedure, shortened: as §1
[18] = Selectivity index, ratio of IC50 for HUVEC to EC50 for inhibition of P-gp in human K562/A02 cells assessed as potentiation of doxorubicin-induced cytotoxicity; procedure, shortened: as §3
Rattus norvegicus [19] = test: AUC(0 to infinity) in Sprague-Dawley rat plasma at 10 mg/kg, po measured after 24 hrs by LC-MS/MS analysis; assay type: ADME, organism-based; design: dose 10 mg/kg, route oral, time infinity; conditions: in vivo; procedure, shortened: as §1

AUC (Rattus norvegicus [1]): 3130 ng·h/mL | clearance [5]: 47.8 mL/min/kg | AUC (Rattus norvegicus [6]): 1750 ng·h/mL | Cmax [7]: 570 ng/mL | half-life [9]: 5.9 h | CL/F [10]: 49.9 mL/min/kg | bioavailability [11]: 95.3% | inhibition (Homo sapiens [14]): Active | AUC (Rattus norvegicus [17]): 1660 ng·h/mL | AUC (Rattus norvegicus [19]): 3340 ng·h/mL
SMILES: COc1cc2c(cc1OC)CN(CCc1ccc(Nc3nc(-c4ccncc4)nc4ccccc34)cc1)CC2
viability at 48 h, 1 µM [2]: > 99% | inhibition (Homo sapiens [3]): Active | Activity (Rattus norvegicus [4]): Non-Toxic | Activity (K562/A02 [8]): inactive | Activity (Rattus norvegicus [12]): Non-Toxic | Activity (Rattus norvegicus [13]): Non-Toxic | Ratio IC50/EC50 [15]: 75.6 | IC50 (K562/A02 [16]): 12.8 µM | IC50 (HUVEC): 73.6 µM | Ratio IC50/EC50 [18]: 1270
